Experimental data: ChEMBL document CHEMBL4350963, “Discovery and Lead-Optimization of 4,5-Dihydropyrazoles as Mono-Kinase Selective, Orally Bioavailable and Efficacious Inhibitors of Receptor Interacting Protein 1 (RIP1) Kinase” (J Med Chem, 2019)
Values after ≈ are worked out from the molar mass of the structure shown.

Assays:
[1] = Chromatographic hydrophobicity index, log D of the compound at pH 7.4 by reverse-phase HPLC analysis; format: physicochemical; settings: buffer
In short: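 Log D at pH 7.4 was calculated from the retention time on a fast-gradient reverse-phase HPLC run.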

[2] = Volume of distribution at steady state in rat at 1 mg/kg, iv; format: ADME, organism-based; settings: in vivo, read-out: Vdss
[3] = AUC (0 to infinity) in rat at 1 mg/kg, iv; format: ADME, organism-based; set-up: dose 1 mg/kg, time infinity, route intravenous; settings: in vivo
In short: (§1)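 Rat pharmacokinetics: the iv arm was dosed at 1 mg/kg in 5% DMSO/20% Cavitron aqueous solution. The oral arm was dosed at 2 mg/kg in 5% DMSO/6% Cavitron aqueous solution. Bioavailability was calculated non-crossover, from average exposures in separate oral and iv studies.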

[4] = AUC (0 to infinity) in minipig at 1 mg/kg, iv; format: ADME, organism-based, Sus scrofa; set-up: dose 1 mg/kg, route intravenous, time infinity; settings: pig, in vivo
[5] = Cmax in mouse at 30 mg/kg, po; format: ADME, organism-based; set-up: dose 30 mg/kg, route oral; settings: in vivo
In short: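 Mouse pharmacokinetics: the iv arm received 2 mg/kg in 5% DMSO/20% Cavitron aqueous solution. The oral arm received 30 mg/kg as a suspension in 1% aqueous methylcellulose.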

[6] = Oral bioavailability in minipig at 2 mg/kg; format: ADME, organism-based, Sus scrofa; settings: pig, in vivo
[7] = Tmax in monkey at 2 mg/kg, po; format: ADME, organism-based, Macaca mulatta; settings: rhesus monkey, in vivo
[8] = AUC (0 to infinity) in mouse at 2 mg/kg, iv; format: ADME, organism-based; set-up: dose 2 mg/kg, time infinity, route intravenous; settings: in vivo
[9] = Solubility of the compound in fasted state simulated intestinal fluid measured after 4 hrs; format: physicochemical
[10] = AUC (0 to infinity) in monkey at 1 mg/kg, iv; format: ADME, organism-based, Macaca mulatta; set-up: dose 1 mg/kg, time infinity, route intravenous; settings: rhesus monkey, in vivo
[11] = Cmax in minipig at 2 mg/kg, po; format: ADME, organism-based, Sus scrofa; set-up: dose 2 mg/kg, route oral; settings: pig, in vivo
[12] = Cmax in rat at 2 mg/kg, po; format: ADME, organism-based; set-up: dose 2 mg/kg, route oral; settings: in vivo; in short: as §1
[13] = Oral bioavailability in rat at 2 mg/kg; format: ADME, organism-based; settings: in vivo
[14] = Tmax in mouse at 30 mg/kg, po; format: ADME, organism-based; settings: in vivo
[15] = Oral bioavailability in monkey at 2 mg/kg; format: ADME, organism-based, Macaca mulatta; settings: rhesus monkey, in vivo
[16] = Tmax in minipig at 2 mg/kg, po; format: ADME, organism-based, Sus scrofa; settings: pig, in vivo
[17] = Tmax in rat at 2 mg/kg, po; format: ADME, organism-based; settings: in vivo
[18] = Volume of distribution at steady state in mouse at 2 mg/kg, iv; format: ADME, organism-based; settings: in vivo, read-out: Vdss
[19] = Volume of distribution at steady state in monkey at 1 mg/kg, iv; format: ADME, organism-based, Macaca mulatta; settings: rhesus monkey, in vivo, read-out: Vdss
[20] = Cmax in monkey at 2 mg/kg, po; format: ADME, organism-based, Macaca mulatta; set-up: dose 2 mg/kg, route oral; settings: rhesus monkey, in vivo
[21] = Volume of distribution at steady state in minipig at 1 mg/kg, iv; format: ADME, organism-based, Sus scrofa; settings: pig, in vivo, read-out: Vdss
[22] = AUC (0 to infinity) in rat at 2 mg/kg, po; format: ADME, organism-based; set-up: dose 2 mg/kg, route oral, time infinity; settings: in vivo; in short: as §1
[23] = Solubility of the compound in fasted state simulated intestinal fluid measured after 4 hrs using crystalline sample; format: physicochemical
[24] = Drug exposure in rat at 2 mg/kg, po; format: ADME, organism-based; settings: in vivo, BLD = below limit of detection; in short: as §1
[25] = Drug metabolism in rat urine assessed as hydroxylation; format: ADME
[26] = Drug metabolism in rat bile assessed as hydroxylation; format: ADME, tissue-based
[27] = Drug metabolism in rat blood assessed as hydroxylation; format: ADME, tissue-based
[28] = Lipophilicity, log P of the compound; format: physicochemical; settings: octanol/water

In the case of `CC(C)(CN)C(=O)N1N=CCC1c1ccccc1` (centres undefined), the chromatographic logD [1] is reported as 1.4.

Compound `C[C@@H]1C=NN(C(=O)C(C)(C)C)[C@@H]1c1ccccc1` has a chromatographic logD [1] of 6.5.

`O=C(C1CCN(c2ccccc2)CC1)N1N=CCC1c1ccccc1` (centres undefined) gave a chromatographic logD [1] of 6.3.

Work on `O=C(C1CCOC1)N1N=CCC1c1ccccc1` (centres undefined) yielded a chromatographic logD [1] of 3.

`CC(C)(C)C(=O)N1N=CCC1c1cccc(Cl)c1` (centres undefined) showed a chromatographic logD [1] of 6.6.

In the case of `O=C(c1cnco1)N1CCC(C(=O)N2N=CC[C@H]2c2ccccc2)CC1`, the chromatographic logD [1] is reported as 2.7, the Vd [2] is reported as 2.1 L/kg and the AUC(0-inf) [3] is reported as 400 ng·h/mL.

With `Cc1nnc(N2CCC(C(=O)N3N=CC[C@H]3c3cc(F)cc(F)c3)CC2)o1` the AUC(0-inf) [4] was 1300 ng·h/mL, the Cmax [5] was 5410 ng/mL and the bioavailability [6] was 65%. It also gave a chromatographic logD [1] of 3.6, a Tmax [7] of 120 min and an AUC(0-inf) [8] of 1100 ng·h/mL. For the same compound, the solubility at 4 h [9] was 250 µg/mL (≈ 0.666 mM), the AUC(0-inf) [10] was 3100 ng·h/mL and the Cmax [11] was 576 ng/mL. It also gave a Vd [2] of 1.3 L/kg, a Cmax [12] of 1100 ng/mL and a bioavailability [13] of 130%. It also gave a Tmax [14] of 30 min, a bioavailability [15] of 40% and an AUC(0-inf) [3] of 1300 ng·h/mL. It also gave a Tmax [16] of 80 min, a Tmax [17] of 25 min and a Vd [18] of 1.8 L/kg. The Vd [19] was 1.1 L/kg, the Cmax [20] was 480 ng/mL and the Vd [21] was 1.3 L/kg.

In the case of `O=C(c1ccccc1)N1CCC(C(=O)N2N=CCC2c2ccccc2)CC1` (centres undefined), the chromatographic logD [1] is reported as 4.4.

`CC(C)(C)C(=O)N1N=CCC1C1CCCC1` (centres undefined) showed a chromatographic logD [1] of 6.7.

`CC(C)(CO)C(=O)N1N=CCC1c1ccccc1` (centres undefined) gave a chromatographic logD [1] of 3.4.

Work on `CN1CCC(C(=O)N2N=CCC2c2ccccc2)CC1` (centres undefined) yielded a chromatographic logD [1] of 1.1.

In the case of `CC(C)(C)C(=O)N1N=CCC1C1CCOCC1` (centres undefined), the chromatographic logD [1] is reported as 4.1.

`O=C(c1cccnc1)N1CCC(C(=O)N2N=CCC2c2ccccc2)CC1` (centres undefined) showed a chromatographic logD [1] of 2.6.

Work on `Cc1ccc(C2CC=NN2C(=O)C(C)(C)C)cc1` (centres undefined) yielded a chromatographic logD [1] of 6.4.

In the case of `CC(=O)N1CCC(C(=O)N2N=CCC2c2ccccc2)CC1` (racemic), the chromatographic logD [1] is reported as 2.5.

For `CC(C)(C)C(=O)N1N=CCC1c1cc[nH]n1` (centres undefined), the chromatographic logD [1] was 2.7.

Work on `O=C(C1CCN(c2cccnn2)CC1)N1N=CC[C@H]1c1ccccc1` yielded a chromatographic logD [1] of 3.4.

Work on `CC(C)(C)C(=O)N1CCC1c1ccccc1` (centres undefined) yielded a chromatographic logD [1] of 5.

With `CC(C)(C)C(=O)N1N=CCC1c1ccc(S(C)(=O)=O)cc1` (centres undefined) the chromatographic logD [1] was 4.1.

In the case of `CC(C)(C)C(=O)N1CCSC1c1ccccc1` (centres undefined), the chromatographic logD [1] is reported as 5.6.

For `CC(C)(C)C(=O)N1N=CCC1c1cccnc1` (centres undefined), the chromatographic logD [1] was 3.2, the AUC(0-inf) [22] was 260 ng·h/mL and the Cmax [12] was 360 ng/mL. For the same compound, the Tmax [17] was 5 min.

`O=C(c1ccccn1)N1N=CCC1c1ccccc1` (centres undefined) showed a chromatographic logD [1] of 2.4.

Work on `O=C(C1CCN(c2ncccn2)CC1)N1N=CC[C@H]1c1ccccc1` yielded a chromatographic logD [1] of 4.7.

`O=C(C1CCCCC1)N1CCC(C(=O)N2N=CCC2c2ccccc2)CC1` (centres undefined) gave a chromatographic logD [1] of 5.4.

Work on `O=C(c1cn[nH]c1)N1CCC(C(=O)N2N=CCC2c2ccccc2)CC1` (centres undefined) yielded a chromatographic logD [1] of 2.1, a Vd [2] of 1.6 L/kg and an AUC(0-inf) [3] of 360 ng·h/mL.

`CC(C)(C)C(=O)N1N=CCC1c1ccccc1` (racemic) showed a chromatographic logD [1] of 5.8.

For `N#Cc1cnc(N2CCC(C(=O)N3N=CC[C@H]3c3cc(F)cc(F)c3)CC2)cn1`, the chromatographic logD [1] was 5.2, the Vd [2] was 6.1 L/kg and the Cmax [12] was 73 ng/mL. The bioavailability [13] was 99%, the AUC(0-inf) [3] was 400 ng·h/mL and the Tmax [17] was 38 min.

In the case of `CC(=O)N1CCC(C(=O)N2N=CC[C@H]2c2ccccc2)CC1`, the chromatographic logD [1] is reported as 2.5, the AUC(0-inf) [22] is reported as 1600 ng·h/mL and the solubility thermodynamic at 4 h [23] is reported as 7400 µg/mL (≈ 24.7 mM). The Vd [2] was 1.7 L/kg, the Cmax [12] was 795 ng/mL and the AUC(0-inf) [3] was 420 ng·h/mL. It also gave a Tmax [17] of 30 min.

`N#Cc1ccc(N2CCC(C(=O)N3N=CC[C@H]3c3cc(F)cc(F)c3)CC2)nn1` showed a chromatographic logD [1] of 4.8.

`O=C(c1cocn1)N1CCC(C(=O)N2N=CCC2c2ccccc2)CC1` (centres undefined) gave a chromatographic logD [1] of 2.9, a Vd [2] of 0.98 L/kg and an AUC(0-inf) [3] of 290 ng·h/mL.

In the case of `CC(C)(C)C(=O)N1N=CCC1c1ccc(Cl)cc1` (centres undefined), the chromatographic logD [1] is reported as 6.6.

In the case of `CC(C)(C)C(=O)N1N=CC[C@H]1c1ccccc1`, the Drug uptake [24] is reported as “Bld”, the chromatographic logD [1] is reported as 5.8 and the Drug metabolism [25] is reported as “Metabolite_Detected”. For the same compound, the Drug metabolism [26] was “Metabolite_Detected”, the Drug metabolism [27] was “Metabolite_Detected” and the logP [28] was 5.9.

Compound `CN1CCN(C(=O)C(C)(C)C)C(c2ccccc2)C1` (centres undefined) has a chromatographic logD [1] of 4.9.

`CC(C)(C)C(=O)N1N=CCC1c1cc(F)cc(F)c1` (centres undefined) showed a chromatographic logD [1] of 6.3.
